# In ChEMBL document CHEMBL4513216, “Probing the Open Global Health Chemical Diversity Library for Multistage-Active Starting Points for Next-Generation Antimalarials” (ACS Infect Dis, 2020):
# Test: Toxicity liver stage against HepG2, at 10uM
# Format: cell-based
# Set-up: test concentration 10 uM, cell line HepG2-A16-CD81EGFP
# Settings: human, HepG2-A16-CD81EGFP cells; read-out: INHIBITION
# Summary of the method: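 Uninfected HepG2-A16-CD81EGFP cells, 3 × 10^3 per well, 1536-well, plated on prespotted compound at 10 μM final, parasite-free screening media added to match infected plates; puromycin 10 μM positive, DMSO 0.5% negative; run in parallel with 48 h PbLuc assay at 37 °C, 5% CO2; viability by CellTiter-Glo luminescence, normalized to controls.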
row,Compound,cytotoxicity at 10 µM [%]
1,COc1cccc(CN2CC[C@H](c3nnc(-c4ccco4)o3)C2)c1,-1.34
2,CC(=O)N1CCC(NC2(Cc3cc(CC(C)C)on3)COC2)CC1,2.8
3,O=C(Cn1c(=O)oc2ccccc21)NCC1(O)CCc2ccccc21 (stereo not given),-17.2
4,COC(=O)N1CCc2ccccc2C1C(=O)NCc1cccs1 (stereo not given),-0.634
5,Cc1ccc2c(c1)C1(CCNCC1)CC2OCC1CC1 (stereo not given),6.13
6,COCc1nnn2c1CN(C(=O)c1ccnnc1)CCC2,-0.461
7,CCCN(CC)C(=O)c1nc2c(n1C)CCN(Cc1ccccc1)C2,7.28
8,CCOCc1ncn2c1CN(C(=O)Nc1ccccc1)CC2,3.54
9,CCCNC(=O)c1cc2c(s1)CCN2C(=O)c1ccccc1,7.31
10,CN(Cc1cccnc1)[C@@H]1CN(c2ccccn2)[C@@H]2CCCO[C@H]12,2.78
11,COCc1nc2nc(O)c3c(n2n1)NC(=O)CC3c1ccccc1Cl (stereo not given),-20.8
12,O=c1[nH]cnc2[nH]c(N3CCNCC3)nc12,-4.31
13,CCN(CC)S(=O)(=O)c1cnccc1N1CCN(C(C)C)CC1,-5.57
14,COc1cccc2c1ccn2CC(=O)N[C@@H](CCSC)C(=O)O,3.2
15,Cc1cnc(N2CCC3(CCCN(c4ccc(C)nn4)C3)C2)nc1 (stereo not given),-20.7
16,CCOc1ccc2nc(NC(=O)c3c(C(=O)O)cnn3C)sc2c1,6.47
17,COCC(=O)NCc1ccc(-c2ccccc2C(=O)O)cn1,-1.53
18,CNc1cc(CCNC(=O)CC(C)C)nc(-c2ccccn2)n1,1.26
19,COCCNc1ccc(CC2CCNC2)cn1 (stereo not given),9.33
20,CC(=O)N1CCC(Cc2cnc(-c3c(C)nn(C)c3C)cn2)CC1,-11.8
21,CNC(=O)C1(C)CCCN(c2cnccn2)C1 (stereo not given),-25.3
22,COCC(=O)N1CCC(c2cc3ncccc3c(O)n2)CC1,-22.7

row,Compound,cytotoxicity at 10 µM [%]
1,CNc1cc(C2CN(Cc3scnc3C)CCO2)nc(C)n1 (stereo not given),-24.7
2,COCCC(=O)N1CCC(C(=O)c2cc(C)cnc2N)CC1,-27.7
3,COCC(=O)N1CCCCC1c1ccnc(Nc2cnccn2)n1 (stereo not given),-24.1
4,c1cnc(N2CCCC(c3n[nH]c4ncccc34)C2)nc1 (stereo not given),-0.64
5,CC(C)CN1CCC(C(=O)NCCNC(=O)c2ccco2)CC1,-5.18
6,COc1ccc(-n2cc(CNC(=O)c3cscn3)nn2)cc1,-2.33
7,Cc1nncn1CCNC(=O)C1SCCc2sccc21 (stereo not given),2.96
8,CN1CCC(Nc2ccc(Cl)cc2OCC(F)(F)F)C1=O (stereo not given),5.02
9,Cc1noc(OCC(=O)N2CCCCC2C)n1 (stereo not given),0.714
10,Cc1cnn(CC(C)Nc2cnc3ccccc3n2)c1 (stereo not given),14.5
11,Cc1ccc(S(=O)(=O)N2CCOCC2C#N)c(F)c1 (stereo not given),9.78
12,CNC(=O)N1CCC(=Cc2ccccc2)CC1,-1.52
13,O=C(NCc1cc(F)cc(Br)c1)C1(O)CCSCC1,3.6
14,Cn1c(=O)[nH]c2cc(C(=O)OCC(F)F)ccc21,-17.3
15,CC(=O)N1CCN(C(=O)CCNc2snc(Cl)c2C#N)CC1,-0.367
16,CCCc1nnc(NC(=O)NC(CCO)c2cccs2)s1 (stereo not given),-7.38
17,O=C(NC1CCCN(c2ccc(OC(F)F)cc2)C1)c1cnccn1 (stereo not given),0
18,NC(=O)C1CCCN1C(=O)c1cccc2c1OCO2 (stereo not given),-9.56
19,CCN1C(=O)C2(CCCCC2)NC12CCSCC2,-149
20,Cc1nc(-c2ccccc2)n(CC(=O)NC(C)C2CC2)n1 (stereo not given),7.44
21,CC(C)C(Sc1nnc(NC2CC2)s1)C(=O)NCc1cccnc1 (stereo not given),-5.49
22,Cc1nc(Cn2cc(I)cc(C)c2=O)oc1C,0.939

row,Compound,cytotoxicity at 10 µM [%]
1,Cc1ccc(NCc2ncc(C(C)(C)C)o2)c(Cl)c1,-15.4
2,CCC1CN(C(=O)COc2ccc(C(=O)NC3CC3)cc2)CCO1 (stereo not given),-4.39
3,O=S(=O)(Nc1ncccc1F)c1cc(Cl)cc2c1OCC2,1.6
4,O=C(c1c[nH]c2ccccc2c1=O)N1CCSCC1,-5.63
5,CCNC(=O)N1CCc2ccc(NC(=O)NCCOCC)cc21,-3.86
6,O=C(CCc1ccc(Cl)cc1)N1CCC(O)(C(F)(F)F)C1 (stereo not given),1.16
7,CCSc1cncc(N2CCC(C(=O)NC(C)C(C)C)CC2)n1 (stereo not given),-1.81
8,Cc1cnn(CC2CN(CCS(=O)(=O)c3ccccc3)CCO2)c1 (stereo not given),-3.08
9,O=C(NCCCN1CCOCC1)c1cc(-c2ccco2)[nH]n1,-15.4
10,C1CCCN(c2nc(C3CC3)ns2)CC1,-12.3
11,CC1c2ncc(COCC3CC3)n2CCN1C(=O)c1ccnnc1 (stereo not given),4.66
12,COCC1CN(C(=O)Cc2ccccn2)Cc2cn(CC3CC3)nc21 (stereo not given),-1.32
13,CN(C)S(=O)(=O)CCNc1ncc2c(n1)CCN2c1ccccc1,-5.6
14,CCCN1CCN(Cc2nc3ccccc3[nH]2)[C@H]2CS(=O)(=O)C[C@H]21,-137
15,CSc1ccccc1CN1C[C@H]2C(=O)N(CC3CC3)C[C@@]2(C(=O)O)C1,0.666
16,CC(C)c1nc(N2CCC(N3CCCC(O)C3)CC2)c2cnn(C)c2n1 (stereo not given),-127
17,Nc1cnc(-c2cccc3ccnn23)cn1,-1.7
18,CC(C)(C)NC(=O)N1CCCn2nc(C(=O)Nc3ccccc3)cc2C1,8.88
19,O=C(N[C@@H]1CCN(Cc2ccc(F)cc2F)C[C@H]1O)c1cccnc1,-10.4
20,COCCn1ccnc1C1CCCN(C(=O)c2ccccc2C#N)C1 (stereo not given),-0.675
21,CCCOCC1CCN(C(=O)c2cnc(-c3cccnc3)nc2O)C1 (stereo not given),-2.55
22,COC(=O)[C@@H]1C[C@@H](NC(=O)CN2C(=O)N(C)Cc3ccccc32)CN1C,-2.62

row,Compound,cytotoxicity at 10 µM [%]
1,Cc1ccc(C#N)c(N2CCC3(CCC(=O)N(CC(N)=O)C3)CC2)n1,0.845
2,O=C(c1ccsc1)N1CCc2c(nc(-c3ccncc3)[nH]c2=O)C1,-1.67
3,CC(NC(=O)c1coc(COc2cccc(F)c2)n1)c1nnc(N)s1 (stereo not given),-144
4,Cn1c(CN2CCCCC2)nnc1C1CCCN(C(=O)CCC(N)=O)C1 (stereo not given),3.94
5,CCN(CCc1nc2cc(C)ccc2[nH]1)C(=O)[C@@H](N)Cc1c[nH]cn1,-3.78
6,CSCc1noc(CNC(=O)C2CCN(C(=O)C3CCCC3)CC2)n1,9.98
7,CN(C)[C@H]1CN(C(=O)c2ccc3sc4c(c3c2)CCNC4=O)C[C@@H]1O,-5.38
8,Cc1nc[nH]c1CN1CCCn2nc(CN3CCC(F)(F)CC3)cc2C1,0.13
9,CCNC(=O)[C@@H]1CCCN1C(=O)c1cccc(CCC(C)(C)O)c1,9.91
10,Cc1nc(C2CCCN2C(=O)CCCn2cccn2)no1 (stereo not given),-4.77
11,Cn1cc(C2CCCN2C(=O)c2ccc(OCC3CC3)nc2)cn1 (stereo not given),-7.77
12,O=C(c1cc(C2CC2)[nH]n1)N1CCN(Cc2ccccc2)CC1,-5.94
13,CC(NCc1ccc(F)cc1)c1ccc2[nH]c(=O)[nH]c2c1 (stereo not given),-9.93
14,CCOc1ccc(C(=O)N2CCCC2c2c(C)nn(C)c2Cl)cn1 (stereo not given),-12.4
15,Cc1ccc(NC2CCN(C(=O)c3cc(C)no3)CC2)nn1,-11.6
16,CN(CC(=O)N1CCCC1c1cnn(C)c1)Cc1ccccc1 (stereo not given),-4.38
17,Cc1nc(C2CCCN(C(=O)c3cc(-c4ccccc4)[nH]n3)C2)no1 (stereo not given),-7.99
18,CCc1ncc2c(n1)CN(CC(=O)Nc1cc(C)no1)CC2,-16.9
19,CC(C)COCC(NC(=O)c1cnccn1)c1ccco1 (stereo not given),-13.8
20,CC(C)c1nc(CN(C)C2CCN(Cc3nnc(C4CC4)o3)C2)no1 (stereo not given),5.87
21,c1ccc(CCCN2CCCC2Cn2cncn2)cc1 (stereo not given),-0.121
22,CC(C)CCOCCNC(=O)Nc1ccc(F)c(C(N)=O)c1,-11.6

row,Compound,cytotoxicity at 10 µM [%]
1,Cc1cc(C)n(C2CCCN(C(=O)CCOc3cccc(F)c3)C2)n1 (stereo not given),-5.56
2,CCc1noc(CN2CCN(C(=O)N(C)C)CC2)n1,-4.97
3,Cc1ccc(-c2nc(CN3CCn4c(nnc4C4CC4)C3)co2)cc1,5.17
4,Fc1ccc(CN[C@@H]2COC[C@H]2c2ccc(F)cc2)cc1,2.57
5,O=S(=O)(c1cccs1)N1CC[C@H]2[C@H]1CCN2c1ncccn1,-0.861
6,Cc1ccoc1C(=O)N1C[C@@H](N2CCN(C)CC2)[C@H]2OCCC[C@H]21,7.1
7,CC(C)C(=O)N1CCCC2(CCCN2CC2CCCC2)C1 (stereo not given),5.25
8,O=C(O)c1c(-c2cncnc2)ncc2c1CCN(Cc1ccco1)C2,-2.69
9,CN(Cc1cccnc1)[C@@H]1CN(Cc2nccn2C)[C@@H]2CCCO[C@H]12,-9.46
10,CC(=O)N1CCC[C@@H](NCc2c[nH]c3ccccc23)[C@@H]1c1ccc(C)s1,-39
11,CCN1CCCC12CCN(C(=O)c1nccn1C)CC2,7.89
12,O=S(=O)(C1CC1)N1CCOCC2(CCN(c3ccccn3)C2)C1 (stereo not given),12.9
13,c1cncc(OCc2noc3c2CN(Cc2cccs2)CC3)c1,9.95
14,CN(C)C(=O)c1n[nH]c2c1CN(Cc1ccccn1)CC2,3.17
15,COCCN1C[C@@H]2[C@@H](OC)CCN(C(=O)Cc3ccccc3)[C@@H]2C1,3.5
16,COc1ccc(CN2C[C@@H]3COC[C@@H](CC(=O)N4CCCC4)[C@@H]3C2)cc1,-18.8
17,CC[C@@H]1N(Cc2nccs2)CCC[C@]12CCC(=O)N2C,0.287
18,CCN1CCC2(CC1)C(=O)Nc1ccc(C(=O)NC)cc12,-0.697
19,O=C(c1ccoc1)N1CCO[C@]2(CCC[C@@H]2COCc2cccnc2)C1,6.32
20,Cc1ccc(C(=O)N2C[C@H]3CC[C@@H](C2)N(CC2CCC2)C3)s1,-4.2
21,CC(C)c1ccc(NS(=O)(=O)C=c2[nH]c(=O)n3cccc3c2=O)cc1,-4.55
22,O[C@@H]1CC(CNCc2ccc(Cl)cc2)(COc2cccnc2)C[C@@H]1O (stereo not given in full),-2.23
